Compound activity from PubChem BioAssay.
Only some compounds are listed: those with a hit (about 3.4% of all), similar ones and a draw of the others.
MC4R antagonist = MC4R antagonists of cAMP signaling, primary screen, cell-based, TR-FRET, antagonist arm of biased-ligand search. Melanocortin receptor 4 (Homo sapiens), P32245. MC4R-expressing cells, MTII-stimulated cAMP, LANCE TR-FRET. inhibition, % at 6.5 µM. 0.48% of 360,000 active. AID 540295, 2011;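 active = inhibition above its plate's cutoff, the mean of tested wells on that plate plus 3 SD, cut at about 29% in these data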
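system = U2OS cells with stable human MC4R expression | also added = Melanotan II challenge after compound preincubation | dosing = one concentration, 6.5 µM nominal | incubation = compound 30 min, challenge 1 h, detection 1 h | measured by = TR-FRET with Eu-cAMP and labeled anti-cAMP, 671 nm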
ANO1 activ = TMEM16A chloride channel activators or potentiators, primary screen, cell-based, HTS. B-score at 10 µM. 0.3% of 340,000 active. HEK293 TMEM16A/YFP-H148Q/I152L, iodide quench fluorescence; hits give low values;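 active = fluorescence-ratio B-score plate-corrected deviation score at least 3 library SD below zero, with starting fluorescence score within 5 deviations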;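 also: channel opened by trigger with iodide after compound preincubation; score built on the fluorescence ratio of max minus min over baseline; more negative score means more quench and so TMEM16A activation or potentiation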
MC4R barr agon = MC4R agonists recruiting beta-arrestin, primary screen, cell-based, luminescence, agonist arm of biased-ligand search | U2OS MC4R beta-arrestin complementation; percent of melanotan II response, DMSO zero | 0.98% of 360,000 active | Melanocortin receptor 4 (Homo sapiens), P32245 | activation, % at 8.9 µM;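 active = activation above a per-plate cutoff, the mean activation of sample wells on that plate plus 3 SD, cut at about 8% in these data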
HTR2A ag = mouse Htr2a agonists via beta-arrestin recruitment, primary screen, cell-based, luminescence; 0.66% of 360,000 active; CHO-K1 mHTR2A beta-arrestin complementation; percent of 30 µM serotonin response; 5-hydroxytryptamine receptor 2A (Mus musculus), P35363; activation, % at 7.6 µM;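 active = activation above a run cutoff, the mean activation of all tested compounds plus 3 SD, cut at about 14% in these data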
MIN6 prolif = inducers of MIN6 beta-cell proliferation, primary screen, ATP luminescence, uHTS; MIN6 cells proliferation, ATPlite luminescence, 48 h; cells starved in 0.2% serum; 100% = growth in 10% serum; 0.29% of 330,000 active; proliferation, % at 10 µM;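 active = compounds whose signal lies at least 3.5 SD above the mean of all wells on their plate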
ANO1 block = TMEM16A chloride channel inhibitors, primary screen, cell-based, HTS. Anoctamin-1 (Mus musculus), Q8BHY3. HEK293 TMEM16A/YFP iodide influx fluorescence, ionomycin. normalized B-score (activity score, 25-100; higher = stronger inhibition) at 10 µM. 1.2% of 310,000 active. AID 588511, 2011;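 active = ratio plate-corrected score three or more library SD toward inhibition, starting fluorescence score within five deviations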;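 also: score derived from kinetic fluorescence span divided by baseline fluorescence per well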
TMEM16A reconf = TMEM16A chloride channel inhibitors, confirmation, cell-based, re-confirmation. shares compounds with ANO1 block. HEK293 TMEM16A/YFP-H148Q, iodide quench fluorescence; ionomycin added to raise cell calcium. inhibition, % at 10 µM. 39% of 2,300 active;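 active = mean duplicate percent inhibition, scaled so buffer wells are 0 and the reference blocker 100, over three buffer SD above buffer mean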
HEK293 Ca mobil = calcium mobilization in TMEM16A/YFP HEK293 cells, confirmation, counter-screen for TMEM16A inhibitor project; AID 652231, 2013; shares compounds with ANO1 block; calcium response (% of ionomycin), % at 10 µM; Fluo4 calcium mobilization; 2% of 2,300 active;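 active = duplicate-averaged calcium signal over 20% of the ionomycin maximum, relative to buffer baseline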;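 also: each well's signal is peak minus trough fluorescence divided by its pre-addition baseline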
Parental YFP cnt = iodide YFP quench changes in parental YFP-HEK293, counter-screen for TMEM16A inhibitor project, cell-based | shares compounds with ANO1 block | ionomycin | YFP ratio F(max-min)/F0 at 10 µM | 2,300 tested, under 10 active | AID 652233, 2013;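 active = yellow fluorescent protein signal ratio exceeding the buffer control mean by over 5 SD of those controls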;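 also: ratio is mean of duplicate wells from kinetic YFP trace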
ClC-1 rat inh = ClC-1 chloride channel inhibition, selectivity assay for TMEM16A inhibitor project, cell-based, voltage-dependent ClC-1 | shares compounds with ANO1 block | CHO ClC-1-YFP, iodide influx fluorescence quench; iodide control reads 0, buffer control 100 | ratio percent, % at 10 µM | 2,300 tested, under 10 active;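 active = duplicate-mean ratio percent above the mean of iodide-only control wells, which defines zero, plus 5 of their SD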;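 also: higher percent means stronger block of ClC-1 iodide influx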
Hits are given with their value; n = inactive; x = not tested or not shown.

SMILES | MC4R antagonist | ANO1 activ | MC4R barr agon | HTR2A ag | MIN6 prolif | ANO1 block | TMEM16A reconf | HEK293 Ca mobil | Parental YFP cnt | ClC-1 rat inh
COc1cc2nc(N3CCNCC3)nc(N)c2cc1OC | n | n | n | n | n | 100 | n | n | n | n
Cc1c(C(=O)Nc2nonc2-c2ccc(F)cc2)oc2ccc(F)cc12 | n | n | n | n | n | 25 | 40% | n | n | n
O=S(=O)(c1cccc2cccnc12)N1CCN(c2ccc(F)cc2)CC1 | n | n | n | n | n | n | x | x | x | x
FC(F)(F)c1ccc(Cl)c(NC(=S)N/N=C/c2ccccc2C(F)(F)F)c1 | n | n | n | n | n | n | x | x | x | x
CCN(C(=O)COC(=O)c1cc2ccccc2cc1OC)c1c(N)n(Cc2ccccc2)c(=O)[nH]c1=O | n | n | n | n | x | x | x | x | x | x
C=CCN1CCN(C(=O)CSc2ccccc2)CC1 | n | n | n | n | n | n | x | x | x | x
CC(C)(C)c1ccc(C(O)c2ncc(-c3cccc(F)c3)[nH]2)cc1 (centres undefined) | n | x | n | n | x | x | x | x | x | x
CCOC(=O)c1ccc(NC(=S)N2CCSC2c2ccc(Br)cc2)cc1 (centres undefined) | n | -6.5 | n | n | n | 25 | 82% | n | n | n
Clc1ccc2nc(N3CCNCC3)nc(-c3ccccc3)c2c1 | n | n | n | n | n | n | x | x | x | x
CCOC(=O)C1=CCN(S(=O)(=O)c2ccc(Br)cc2)C1c1ccc(C)cc1 (centres undefined) | x | x | x | n | x | x | x | x | x | x
CCc1nnc(NC(=O)CSCc2cc(=O)n3nc(C)sc3n2)s1 | n | n | n | n | n | n | x | x | x | x
Cc1cc2nc3c(=O)n(CCc4ccccc4)c(=O)[nH]c3nc2cc1N | n | n | n | n | n | n | x | x | x | x
Cc1ccc2c(c1)CCCN2C(=O)c1cc(C)on1 | n | n | n | n | n | n | x | x | x | x
O=C(CCNc1ccc(F)cc1)c1ccco1 | n | n | n | n | n | 100 | n | n | n | n
CCc1nnc(NC(=O)CSc2nnc(-c3ccccc3OC)n2-c2ccccc2)s1 | n | n | n | n | n | 25 | n | n | n | n
O=C(Nc1cc(Cl)cc(Cl)c1)c1cccc(OC(F)F)c1 | n | n | n | n | n | 100 | 43.0% | n | n | n
COCCn1c(SCC(=O)NCc2ccccc2)nc2ccccc21 | n | n | n | n | n | n | x | x | x | x
Cc1ccc(S(=O)(=O)c2c(C)nn(C(C)(C)C)c2OC(=O)C(C)(C)C)cc1 | n | n | n | n | n | 100 | n | n | n | n
C/C(O)=c1/ccc2cccc3nc(C)nc1c23 | n | n | n | n | n | n | n | 102% | n | n
COC(=O)Nc1ccc(S(=O)(=O)N2CCC(Cc3ccccc3)CC2)cc1 | n | n | n | n | n | 100 | n | n | n | n
COc1ccccc1N1CCN(c2cc(=O)n(-c3ccccc3Cl)c(=O)[nH]2)CC1 | n | n | n | n | n | 100 | n | n | n | n
C#CCOCCOCCOCCNc1nc(N2CCN(C(=O)Cn3cc(CC(C)O)nn3)CC2)nc(N2CCN(C(=O)[C@H](C)n3cc(CCC(=O)O)nn3)CC2)n1 (some centres undefined) | n | n | n | n | x | x | x | x | x | x
S=C(NCCc1ccccc1)Nc1ccc(N2CCCCC2)cc1 | n | x | n | n | n | n | n | n | n | n
Cc1ccc(-c2csc(NC(=O)CSc3nc(C)cs3)n2)cc1 | n | n | n | n | n | 25 | n | n | n | n
CCCCn1c(N)c(N(CCOC)C(=O)c2oc3c(Cl)cccc3c2C)c(=O)[nH]c1=O | n | x | n | n | x | x | x | x | x | x
SMILES | MC4R antagonist | ANO1 activ | MC4R barr agon | HTR2A ag | MIN6 prolif | ANO1 block | TMEM16A reconf | HEK293 Ca mobil | Parental YFP cnt | ClC-1 rat inh
O=C(N/N=C/c1ccc(O)c(Br)c1)c1cc2c(ccc3ccccc32)o1 | n | n | n | n | n | n | x | x | x | x
CCOC(=O)c1ccc(NC(=O)CCc2ccc(CC)o2)cc1 | n | n | n | n | n | 100 | n | n | n | n
COc1ccccc1N1CCN(C(=O)COc2ccc(C)cc2Br)CC1 | n | n | n | n | n | 100 | n | 22% | n | n
Cc1ccc(NC(=O)CSc2ncnc3ccccc23)cc1S(=O)(=O)N1CCCCC1 | n | n | n | n | n | 25 | 16.5% | n | n | n
O=C(Nc1nncs1)c1cc(-c2ccco2)nc2ccccc12 | n | n | n | n | n | x | x | x | x | x
CCCCOc1ccc(C2/C(=C(/O)c3ccc4c(c3)CC(C)O4)C(=O)C(=O)N2CCCN2CCOCC2)cc1OC (centres undefined) | n | n | n | n | n | n | x | x | x | x
COc1cccc(COC(=O)C2CCN(S(=O)(=O)c3ccc(C)cc3C)CC2)c1OC | n | n | n | n | n | 100 | 34% | n | n | n
CCN(CC)C(=O)C1CCCN(c2ccc([N+](=O)[O-])cc2/C=N/NC(=O)c2cccc(Br)c2)C1 (centres undefined) | n | n | n | n | n | 100 | n | n | n | n
O=c1c(Cl)c(O)ccn1C1OC(CO)C(O)C1O (centres undefined) | n | n | n | n | x | x | x | x | x | x
CCCCNC(=S)Nc1ccc(C(F)(F)F)cc1 | n | n | n | n | n | 100 | 40% | n | n | n
O=C(CCC(=O)OCC(=O)c1ccc(F)cc1)NC1CCCCC1 | n | n | n | n | n | 25 | n | n | n | n
CNC(=O)CSc1nc2cc(S(=O)(=O)Nc3ccccc3OC)ccc2o1 | n | n | n | n | n | n | x | x | x | x
CCN(CC)S(=O)(=O)c1cccc(C(=O)Nc2nc3cc4c(cc3s2)OCCO4)c1 | n | n | n | n | n | 100 | 20.0% | n | n | n
COC(=O)c1ccc(-c2noc(CN(C)Cc3ccncc3C)n2)cc1 | n | n | n | n | n | 25 | n | n | n | n
